Results from ChEMBL document CHEMBL4699666, “Cyclic Peptidyl Inhibitors against CAL/CFTR Interaction for Treatment of Cystic Fibrosis” (J Med Chem, 2020).
Non-standard residues stand in square brackets, D forms with d. Residues, ends and D or L forms follow the SMILES beside them. *: point of attachment. 1Nal = N[C@@H](Cc1cccc2ccccc12)C(=O)O; 2Nal = N[C@@H](Cc1ccc2ccccc2c1)C(=O)O; Bta = N[C@@H](Cc1csc2ccccc12)C(=O)O; Pen = CC(C)(S)[C@H](N)C(=O)O; Tle = CC(C)(C)[C@H](N)C(=O)O; Nicotinoyl = O=C(c1cccnc1)*

Assays:
[1] = target: T1, Na(+)/H(+) exchange regulatory cofactor NHE-RF2 (Homo sapiens, UniProt Q15599); assay: Binding affinity to NHERF2 PDZ1 domain (unknown origin) expressed in Escherichia coli BL21 incubated for 1 hr by fluorescence polarization based competition assay
How it was run: (§1)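 CAL, NHERF1 and NHERF2 PDZ domains carried a C-terminal His6 tag, were expressed in E. coli BL21 (0.1 mM IPTG, 16 h at 18 °C) and purified on Ni-NTA. For direct binding, 50 nM fluorescein-labelled peptide was titrated with PDZ protein (0–2.5 μM CAL; 0–25 μM NHERF1/2) in PBS pH 7.4 with 0.01% Triton X-100 and 2 mM TCEP for 1 h at room temperature. Fluorescence polarization gave KD; n = 3.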

[2] = target: T2, Na(+)/H(+) exchange regulatory cofactor NHE-RF1 (Homo sapiens, UniProt O14745); assay: Binding affinity to NHERF1 PDZ1 domain (unknown origin) expressed in Escherichia coli BL21 incubated for 1 hr by fluorescence polarization based competition assay; how it was run: as §1
T2 sequence (O14745 whole entry): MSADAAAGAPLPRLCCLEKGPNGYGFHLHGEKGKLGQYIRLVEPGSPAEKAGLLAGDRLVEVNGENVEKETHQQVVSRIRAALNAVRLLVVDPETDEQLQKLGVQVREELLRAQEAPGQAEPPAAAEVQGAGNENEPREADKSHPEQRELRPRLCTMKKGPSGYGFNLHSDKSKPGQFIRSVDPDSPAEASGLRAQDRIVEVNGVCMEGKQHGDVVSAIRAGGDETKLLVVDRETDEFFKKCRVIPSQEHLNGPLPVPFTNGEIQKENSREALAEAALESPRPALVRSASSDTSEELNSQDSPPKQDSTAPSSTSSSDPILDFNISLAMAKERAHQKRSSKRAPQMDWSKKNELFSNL

[3] = target: T1, Na(+)/H(+) exchange regulatory cofactor NHE-RF2; assay: Binding affinity to NHERF2 PDZ2 domain (unknown origin) expressed in Escherichia coli BL21 incubated for 1 hr by fluorescence polarization based competition assay
[4] = target: T3, Golgi-associated PDZ and coiled-coil motif-containing protein (Homo sapiens, UniProt Q9HD26); assay: Binding affinity to C-terminal His6 tagged CAL PDZ domain (unknown origin) expressed in Escherichia coli BL21 incubated for 1 hr by fluorescence polarization assay
[5] = target: T3, Golgi-associated PDZ and coiled-coil motif-containing protein; assay: Binding affinity to C-terminal His6 tagged CAL PDZ domain (unknown origin) expressed in Escherichia coli BL21 incubated for 1 hr using FAM-22 probe by fluorescence polarization based competition assay
[6] = Drug uptake in human HeLa cells at 5 uM incubated for 2 hrs by flow cytometry relative to CPP9; assay type: ADME, cell-based
How it was run: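 Naphthofluorescein-labelled cyclic peptides (5 μM final, 0.5% DMSO, in DMEM with 10% FBS) were applied to HeLa cells, seeded the day before at 15 × 10^4 per well, for 2 h at 37 °C. Cells were washed with cold DPBS, trypsinized and analysed by flow cytometry. Mean fluorescence was expressed as % of CPP9; n = 3.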

[7] = target: T3, Golgi-associated PDZ and coiled-coil motif-containing protein; assay: Binding affinity to C-terminal His6 tagged CAL PDZ domain (unknown origin) expressed in Escherichia coli BL21 incubated for 1 hr using FAM-ANSRWPTSII-OH probe by fluorescence polarization based competition assay

T1 sequence (Q15599 whole entry, the tested form may be a part): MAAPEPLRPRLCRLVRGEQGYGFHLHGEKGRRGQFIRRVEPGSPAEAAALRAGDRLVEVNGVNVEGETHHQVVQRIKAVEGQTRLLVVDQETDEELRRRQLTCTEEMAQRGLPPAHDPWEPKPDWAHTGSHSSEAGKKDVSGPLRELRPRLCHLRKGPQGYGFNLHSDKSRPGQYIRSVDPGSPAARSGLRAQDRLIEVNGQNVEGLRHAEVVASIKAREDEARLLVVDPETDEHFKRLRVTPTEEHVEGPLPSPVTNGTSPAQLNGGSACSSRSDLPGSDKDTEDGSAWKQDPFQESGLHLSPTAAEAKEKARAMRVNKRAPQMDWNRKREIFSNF

Structure (SMILES): C[C@@H](O)[C@H](NC(=O)[C@@H](NC(=O)[C@@H]1CCCN1C(=O)[C@H](Cc1csc2ccccc12)NC(=O)[C@H](Cc1ccc2ccccc2c1)NC(=O)[C@H](CCCNC(=N)N)NC(=O)[C@H](CCCNC(=N)N)NC(=O)[C@@H](CCCNC(=N)N)NC(=O)[C@H](CS)NC(=O)COCCOCCNC(=S)Nc1ccc2c(c1)C(=O)OC21c2ccc(O)cc2Oc2cc(O)ccc21)C(C)(C)S)C(=O)N[C@@H](CCCNC(=N)N)C(=O)N[C@H](C(=O)O)C(C)(C)C
- Kd [1]: 6040 nM
- Kd [2]: 3970 nM
- Kd [3]: 7660 nM
- Kd [4]: 87 nM

Structure (SMILES): CC(=O)N[C@@H](CS)C(=O)N[C@H](CCCNC(=N)N)C(=O)N[C@@H](CCCNC(=N)N)C(=O)N[C@@H](CCCNC(=N)N)C(=O)N[C@@H](Cc1ccc2ccccc2c1)C(=O)N[C@@H](Cc1c[nH]c2ccccc12)C(=O)N[C@@H](CCC(N)=O)C(=O)N[C@H](C(=O)N[C@H](C(=O)N[C@@H](CCCNC(=N)N)C(=O)N[C@H](C(=O)O)C(C)(C)C)[C@@H](C)O)C(C)(C)S (Ac-C[dR]RR[2Nal]WQ[Pen]TR[Tle]-OH)
- IC50 [5]: 170 nM
- Drug uptake [6]: 28%

Structure (SMILES): CC(=O)N[C@@H](CCCNC(=N)N)C(=O)N[C@@H](CCCNC(=N)N)C(=O)N[C@@H](Cc1ccccc1)C(=O)N[C@@H](Cc1c[nH]c2ccccc12)C(=O)N[C@@H](CCC(N)=O)C(=O)N[C@@H](CS)C(=O)N[C@H](C(=O)N[C@@H](CCCCNC(=N)N)C(=O)N[C@H](C(=O)O)C(C)(C)C)[C@@H](C)O
- IC50 [7]: 2400 nM

Structure (SMILES): CC(=O)N[C@@H](CS)C(=O)N[C@@H](CCCNC(=N)N)C(=O)N[C@@H](CCCNC(=N)N)C(=O)N[C@@H](CCCNC(=N)N)C(=O)N[C@@H](Cc1cccc2ccccc12)C(=O)N[C@@H](Cc1c[nH]c2ccccc12)C(=O)N[C@@H](CCC(N)=O)C(=O)N[C@H](C(=O)N[C@H](C(=O)N[C@@H](CCCNC(=N)N)C(=O)N[C@H](C(=O)O)C(C)(C)C)[C@@H](C)O)C(C)(C)S (Ac-CRRR[1Nal]WQ[Pen]TR[Tle]-OH)
- IC50 [5]: 150 nM

Structure (SMILES): CC(=O)N[C@@H](CS)C(=O)N[C@@H](CCCNC(=N)N)C(=O)N[C@H](CCCNC(=N)N)C(=O)N[C@@H](CCCNC(=N)N)C(=O)N[C@@H](Cc1ccc2ccccc2c1)C(=O)N[C@@H](Cc1c[nH]c2ccccc12)C(=O)N[C@@H](CCC(N)=O)C(=O)N[C@H](C(=O)N[C@H](C(=O)N[C@@H](CCCNC(=N)N)C(=O)N[C@H](C(=O)O)C(C)(C)C)[C@@H](C)O)C(C)(C)S (Ac-CR[dR]R[2Nal]WQ[Pen]TR[Tle]-OH)
- Drug uptake [6]: 17%

Structure (SMILES): CC(=O)N[C@@H](CCCNC(=N)N)C(=O)N[C@@H](CCCNC(=N)N)C(=O)N[C@@H](Cc1ccccc1)C(=O)N[C@@H](Cc1c[nH]c2ccccc12)C(=O)N[C@@H](CCC(N)=O)C(=O)N[C@@H](CS)C(=O)N[C@H](C(=O)N[C@@H](CCCCNC(=O)c1cccnc1)C(=O)N[C@H](C(=O)O)C(C)(C)C)[C@@H](C)O (Ac-RRFWQCTK(Nicotinoyl)[Tle]-OH)
- IC50 [7]: 2200 nM

Structure (SMILES): C[C@@H](O)[C@H](NC(=O)[C@@H](NC(=O)[C@@H]1CCCCN1C(=O)[C@H](Cc1csc2ccccc12)NC(=O)[C@H](Cc1ccc2ccccc2c1)NC(=O)[C@H](CCCNC(=N)N)NC(=O)[C@H](CCCNC(=N)N)NC(=O)[C@@H](CCCNC(=N)N)NC(=O)[C@H](CS)NC(=O)COCCOCCNC(=S)Nc1ccc2c(c1)C(=O)OC21c2ccc(O)cc2Oc2cc(O)ccc21)C(C)(C)S)C(=O)N[C@@H](CCCNC(=N)N)C(=O)N[C@H](C(=O)O)C(C)(C)C
- Kd [1]: 1370 nM
- Kd [2]: 780 nM
- Kd [3]: 7480 nM
- Kd [4]: 6 nM

Structure (SMILES): CC(=O)N[C@@H](CS)C(=O)N[C@H](CCCNC(=N)N)C(=O)N[C@H](CCCNC(=N)N)C(=O)N[C@@H](CCCNC(=N)N)C(=O)N[C@@H](Cc1ccc2ccccc2c1)C(=O)N[C@@H](Cc1c[nH]c2ccccc12)C(=O)N[C@@H](CCC(N)=O)C(=O)N[C@H](C(=O)N[C@H](C(=O)N[C@@H](CCCNC(=N)N)C(=O)N[C@H](C(=O)O)C(C)(C)C)[C@@H](C)O)C(C)(C)S (Ac-C[dR][dR]R[2Nal]WQ[Pen]TR[Tle]-OH)
- Drug uptake [6]: 23%

Structure (SMILES): CC(=O)N[C@@H](CS)C(=O)N[C@@H](CCCNC(=N)N)C(=O)N[C@@H](CCCNC(=N)N)C(=O)N[C@@H](CCCNC(=N)N)C(=O)N[C@@H](Cc1ccc2ccccc2c1)C(=O)N[C@@H](Cc1c[nH]c2ccccc12)C(=O)N[C@@H](CCC(N)=O)C(=O)N[C@H](C(=O)N[C@H](C(=O)N[C@@H](CCCNC(=N)N)C(=O)N[C@H](C(=O)O)C(C)(C)C)[C@@H](C)O)C(C)(C)S (Ac-CRRR[2Nal]WQ[Pen]TR[Tle]-OH)
- IC50 [5]: 150 nM

Structure (SMILES): CC(=O)N[C@@H](CS)C(=O)N[C@H](CCCNC(=N)N)C(=O)N[C@@H](CCCNC(=N)N)C(=O)N[C@@H](CCCNC(=N)N)C(=O)N[C@@H](Cc1ccc2ccccc2c1)C(=O)N[C@@H](Cc1c[nH]c2ccccc12)C(=O)N[C@H](C(=O)N[C@H](C(=O)N[C@H](C(=O)N[C@@H](CCCNC(=N)N)C(=O)N[C@H](C(=O)O)C(C)(C)C)[C@@H](C)O)C(C)(C)C)C(C)(C)S (Ac-C[dR]RR[2Nal]W[Pen][Tle]TR[Tle]-OH)
- Drug uptake [6]: 92%

Structure (SMILES): CC(=O)N[C@@H](CS)C(=O)N[C@@H](CCCNC(=N)N)C(=O)N[C@@H](CCCNC(=N)N)C(=O)N[C@@H](CCCNC(=N)N)C(=O)N[C@@H](Cc1ccccc1)C(=O)N[C@@H](Cc1cccc2ccccc12)C(=O)N[C@@H](CCC(N)=O)C(=O)N[C@@H](CS)C(=O)N[C@H](C(=O)N[C@@H](CCCNC(=N)N)C(=O)N[C@H](C(=O)O)C(C)(C)C)[C@@H](C)O (Ac-CRRRF[1Nal]QCTR[Tle]-OH)
- IC50 [5]: 1800 nM

Structure (SMILES): CC(=O)N[C@@H](CS)C(=O)N[C@H](CCCNC(=N)N)C(=O)N[C@@H](CCCNC(=N)N)C(=O)N[C@@H](CCCNC(=N)N)C(=O)N[C@@H](Cc1ccc2ccccc2c1)C(=O)N[C@@H](Cc1csc2ccccc12)C(=O)N[C@H](C(=O)N[C@H](C(=O)N[C@H](C(=O)N[C@@H](CCCNC(=N)N)C(=O)N[C@H](C(=O)O)C(C)(C)C)[C@@H](C)O)C(C)(C)C)C(C)(C)S (Ac-C[dR]RR[2Nal][Bta][Pen][Tle]TR[Tle]-OH)
- IC50 [5]: 240 nM
- Drug uptake [6]: 518%

Structure (SMILES): CC(=O)N[C@@H](CS)C(=O)N[C@H](CCCNC(=N)N)C(=O)N[C@@H](CCCNC(=N)N)C(=O)N[C@@H](CCCNC(=N)N)C(=O)N[C@@H](Cc1ccc2ccccc2c1)C(=O)N[C@@H](Cc1csc2ccccc12)C(=O)N1CCC[C@H]1C(=O)N[C@H](C(=O)N[C@H](C(=O)N[C@@H](CCCNC(=N)N)C(=O)N[C@H](C(=O)O)C(C)(C)C)[C@@H](C)O)C(C)(C)S (Ac-C[dR]RR[2Nal][Bta]P[Pen]TR[Tle]-OH)
- Drug uptake [6]: 36%

Structure (SMILES): C[C@@H](O)[C@H](NC(=O)[C@@H](NC(=O)[C@H](CCC(N)=O)NC(=O)[C@H](Cc1c[nH]c2ccccc12)NC(=O)[C@H](Cc1ccc2ccccc2c1)NC(=O)[C@H](CCCNC(=N)N)NC(=O)[C@H](CCCNC(=N)N)NC(=O)[C@@H](CCCNC(=N)N)NC(=O)[C@H](CS)NC(=O)CCNC(=S)Nc1ccc(-c2c3ccc(=O)cc-3oc3cc(O)ccc23)c(C(=O)O)c1)C(C)(C)S)C(=O)N[C@@H](CCCNC(=N)N)C(=O)N[C@H](C(=O)O)C(C)(C)C
- Kd [1]: 1870 nM
- Kd [2]: 1640 nM
- Kd [3]: 4070 nM
- Kd [4]: 113 nM

Structure (SMILES): CC(=O)N[C@@H](CCCNC(=N)N)C(=O)N[C@@H](CCCNC(=N)N)C(=O)N[C@@H](Cc1ccccc1)C(=O)N[C@@H](Cc1c[nH]c2ccccc12)C(=O)N[C@H](CS)C(=O)N[C@@H](CS)C(=O)N[C@H](C(=O)N[C@@H](CCCNC(=N)N)C(=O)N[C@H](C(=O)O)C(C)(C)C)[C@@H](C)O (Ac-RRFW[dC]CTR[Tle]-OH)
- IC50 [7]: 10000 nM
